Many of the other results were omitted from the sample, so hits are more common in it than they were.
UPR CHOP act – apoptotic UPR (CHOP) activation | AID 449763 | actives 0.34% (n = 330,000) | activation, % at 10 µM | CHO-CHOP luciferase reporter, luminescence; percent of tunicamycin response over DMSO baseline;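 active = at 10 µM dose, activation of 40% or more, normalized to positive control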;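 note: 100% = tunicamycin at 10 µg/mL and 0% = DMSO alone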
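Test system: CHO-CHOP cells, stable luciferase reporter of PERK-eIF2a-CHOP signalling | Quantity: 500 CHO-CHOP cells per well | Buffer or medium: F12 plus 10% serum | Compound dosing: 10 µM single point, 0.5% DMSO | Schedule: 6 h compound treatment, 37 °C | Signal: Luciferase luminescence | Control set: Tunicamycin high control, DMSO low control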
UPR XBP1 act – adaptive UPR (XBP1) activation; activation, % at 20 µM; CHO-XBP1 luciferase reporter, IRE1-XBP1 UPR activation, luminescence; percent of tunicamycin response, DMSO as zero; actives 0.33% (n = 330,000);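 active = versus positive control, 20 µM dose yields 30% or more activation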;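 note: 100% = tunicamycin at 10 µg/mL and 0% = DMSO only wells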
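incubation = overnight seeding at 37 °C, 6 h compound treatment at 37 °C | assay system = CHO-XBP1 cells stably carrying IRE1-XBP1-driven luciferase reporter | input = 1000 cells per well | detection = luciferase luminescence | dosing = single point, 20 µM final compound, 1% DMSO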
CHOP inh – CHOP inhibition in unfolded protein response | CHO-K1 CHOP-promoter luciferase, tunicamycin-induced, 15-18 h | inhibition, % at 10 µM | actives 3.8% (n = 220,000);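 active = compounds that reduced the stress-induced luciferase reporter signal by more than about 70% of percent inhibition, limit read from the data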;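 note: 0% = tunicamycin plus vehicle and 100% = wells without tunicamycin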
Jurkat NFkB inh – inhibitors of the PMA/ionomycin-induced NF-kB reporter in Jurkat cells; PMA/ionomycin-induced NF-kB luciferase reporter, luminescence; inhibition, % at 4 µM; actives 0.53% (n = 330,000); in the data active = inhibition above about 50%
697 NFkB inh – lowers PMA/ionomycin-induced NF-kB signal in 697 B cells; 697 B-cell NF-kB luciferase reporter, 16 h; inhibition, % at 4 µM; actives 0.33% (n = 330,000); in the data active = inhibition above about 35%
UPR CHOP confirm – confirmation of apoptotic unfolded protein response (CHOP) activators | shares compounds with UPR CHOP act | CHO-CHOP cells, CHOP-luciferase reporter luminescence; percent of tunicamycin response, DMSO as zero | activation, % at 10 µM | actives 64% (n = 1,000); in the data active = activation above about 33%;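 note: 0% = DMSO wells and 100% = tunicamycin 10 µg/mL wells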
* marks the source's active call; other numbers are inactive results; . = not tested or not shown.

SMILES | UPR CHOP act | UPR XBP1 act | CHOP inh | Jurkat NFkB inh | 697 NFkB inh | UPR CHOP confirm
Cc1ccc(S(=O)(=O)NC2OC(=O)C(Cl)=C2Cl)cc1 (configuration not stated) | 63* | -5 | -78 | -3 | 12 | 15
C/C(=N\N)c1c(-c2ccccc2)c2cc(C)ccc2[nH]c1=O | 0 | 0 | -1 | 0 | 12 | .
CCOc1ccc(NC(=O)/C=C/c2ccccc2)c([N+](=O)[O-])c1 | 4 | 2 | 4 | -10 | -51 | .
COc1cc(NC(=O)CCc2c(C)[nH]c(=O)c(C#N)c2C)cc(OC)c1 | -1 | -4 | . | 6 | 5 | .
COc1cc(CNc2ccc3[nH]c(=O)[nH]c3c2)cc(Br)c1OCc1ccc(F)cc1 | 67* | 2 | . | 22 | -6 | 28
Cc1ccn2c(NC3CCCC3)c(-c3ccccn3)nc2c1 | 23 | 5 | 33 | -18 | -49 | .
CC(=O)N(C1CC(C)C(C#N)(C#N)C1(C#N)C#N)N(C)C (configuration not stated) | 72* | -7 | 92* | -4 | 18 | -9
N#C/C(=C(/O)CN1CCCCC1)c1nc(-c2ccc(Cl)cc2)cs1 | 2 | 3 | 42 | -30 | -30 | .
O=C(NC1CCCC1)C(c1ccc(F)cc1)N(Cc1ccc(Cl)cc1)C(=O)CCl (configuration not stated) | 149* | 2 | 106* | 0 | -3 | 70*
Cc1ccc(CS(=O)(=O)c2ncc(Cl)c(C(=O)Nc3ccc(OC(F)F)cc3)n2)cc1 | 166* | -9 | . | 43 | -150 | 34*
COc1ccc(Oc2nc(-c3cccnc3)nc3ccccc23)cc1 | 3 | 6 | 18 | -4 | -3 | .
COc1ccccc1Nc1nc(-c2sc(NC(=O)c3ccccc3)nc2C)cs1 | 0 | 0 | 36 | -3 | -3 | .
O=C(c1ccccc1)c1coc2c1C(=O)c1ccccc1C2=O | 0 | 4 | 18 | -36 | -3 | .
O=C(Nc1ccc(O)cc1)c1cc2n(n1)C(C(F)(F)F)CC(c1ccco1)N2 (configuration not stated) | -1 | 4 | 7 | 47 | -27 | .
O=C(Nc1ccc(S(=O)(=O)N2CCOCC2)cc1)c1ccc([N+](=O)[O-])s1 | 68* | 4 | . | 47 | 20 | 4
Cc1ccc(/C=C2/NC(=O)N(Cc3ccccc3)C2=O)s1 | -1 | -1 | 44 | -4 | 5 | .
O=c1[nH]c2cc3c(cc2cc1C(c1nnnn1Cc1ccccc1)N1CCCc2ccccc21)OCO3 (configuration not stated) | 265* | 12 | 25 | -15 | -6 | 2
CCN(Cc1cccs1)C(=O)CN1C(=O)NC(c2ccccc2)(c2ccccc2)C1=O | 0 | -2 | . | 0 | 14 | .
CCc1nnc(NC(=O)c2nc(S(=O)(=O)Cc3ccc(C)cc3)ncc2Cl)s1 | 51* | -7 | . | 9 | -25 | 38*
O=C(N/N=C/c1ccccn1)c1sc2ccccc2c1Cl | 179* | 11 | -38 | 45 | -8 | 104*
CN=c1scc(-c2ccco2)n1/N=C/c1ccc(O)c(O)c1 | 52* | -3 | 23 | 10 | -157 | 70*
CN1CCC(NC(=S)NC2CC2)CC1 | 87* | -6 | -12 | 11 | -2 | -1
Cc1ccc(-c2nn(-c3ccccc3)cc2NC(=O)CCl)cc1 | 82* | -5 | 104* | -13 | -25 | 0
CC(C)N=c1scc(-c2cccs2)n1/N=C/c1ccc(O)c(O)c1O | 212* | 37* | 106* | -31 | -58 | 150*
CCc1nnc(NC(=O)c2nc(S(=O)(=O)Cc3cccc(C)c3)ncc2Cl)s1 | 72* | -11 | . | 7 | -123 | 30
SMILES | UPR CHOP act | UPR XBP1 act | CHOP inh | Jurkat NFkB inh | 697 NFkB inh | UPR CHOP confirm
CCC(C)Nc1nc(-c2ccccn2)nc2ccccc12 (configuration not stated) | 47* | 11 | . | -6 | -18 | 21
COc1ccccc1N(CC(O)Cn1ccnc1C)S(=O)(=O)c1ccc(C)cc1 (configuration not stated) | -2 | -2 | 17 | -10 | -6 | .
CC(C)CN(C(=O)COc1ccc(Br)cc1C=O)C1CCS(=O)(=O)C1 (configuration not stated) | -1 | -1 | . | -5 | 20 | .
Cc1cccc(NC(=O)c2ccc(Cl)c(S(=O)(=O)N3CCc4ccccc43)c2)n1 | -1 | -1 | . | -16 | -15 | .
COc1ccc(C2CC(=O)c3c(C)nc(N4CCN(Cc5ccccc5)CC4)nc3C2)cc1OC (configuration not stated) | 3 | 1 | 54 | -10 | -47 | .
Cc1cnc(NC(=O)Cc2ccccc2Cl)s1 | 2 | -6 | . | 0 | -10 | .
COc1ccccc1Cc1nc(-c2ccc(Br)o2)no1 | 5 | 1 | 35 | -18 | -34 | .
FC(F)(F)C1=Nc2cccc3cccc(c23)N1 | 62* | 0 | . | -8 | -17 | 27
CCOC(=O)N1CCN(Cc2cc(Cl)c3cccnc3c2O)CC1 | 105* | 19 | 83* | 37 | -17 | 116*
COC(=O)c1c(NC(=O)C(Cl)Cl)sc2c1C(C(=O)OC)CC2 (configuration not stated) | 45* | 18 | 80* | 7 | 18 | 30
CCC(C)Cn1c(S(=O)(=O)O)nc2ccccc21 (configuration not stated) | 0 | -2 | -8 | 5 | 8 | .
c1ccc(CNc2nc(-c3ccccn3)nc3ccccc23)cc1 | 40* | 13 | . | -5 | 1 | 15
CC(C)(C)C(C(=O)Oc1ccccc1)c1ccccc1 (configuration not stated) | 2 | -5 | . | 0 | 21 | .
CCc1nnc(NC(=O)c2nc(S(=O)(=O)Cc3ccccc3)ncc2Cl)s1 | 59* | -9 | . | 6 | -78 | 13
COc1cc(-c2noc(C)c2C#Cc2nccn2C)cc(OC)c1OC | -3 | 4 | . | 13 | -14 | .
CCOc1ccccc1C(=O)Nc1nncs1 | -1 | 1 | 19 | -2 | -2 | .
O=C(CN1CCN(S(=O)(=O)c2ccc(Cl)cc2)CC1)c1ccc(O)c(O)c1 | 71* | 22 | . | 2 | -65 | 5
Cc1noc(C)c1COc1ccccc1C(=O)N(C)CC(=O)Nc1ccc(F)cc1 | -1 | -2 | . | -2 | -1 | .
COc1ccc(CCNC(=O)c2coc(=O)c(Br)c2)cc1 | 116* | -1 | . | 29 | -41 | 56*
O=C(NCc1ccccc1)C1CCN(S(=O)(=O)c2ccc(Cl)cc2)CC1 | 0 | -1 | -7 | 1 | 13 | .
O=C(c1ccc(Cl)cc1)C(CN1CCCC1)c1ccccc1 (configuration not stated) | 151* | 0 | . | 8 | -113 | 170*
Cc1cc(C)cc(OCC(=O)N2N=C(c3cccnc3)CC2(O)C(F)(F)F)c1 (configuration not stated) | -1 | -1 | 7 | -2 | -7 | .

Source: PubChem
